# From ChEMBL document CHEMBL5120856, “New salicylic acid derivatives, double inhibitors of glycolate oxidase and lactate dehydrogenase, as effective agents decreasing oxalate production” (Eur J Med Chem, 2022)
# Active and inactive are the calls of the source. The calls are words filed in the database; no cut-off is given here.
# What was measured:
# [1] = Inhibition of GO/LDHA in hyperoxaluric-primary hepatocyte isolated from Grhpr-knockdown PH2 C57BL/6 mouse measured at 48 hrs in the presence of 10 mM glycolate; assay type: cell-based
# Summary of the method: (§1)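 Grhpr-/- hepatocytes with 10 mM glycolate; eight inhibitor concentrations per replicate; colorimetric extracellular oxalate at 24 or 48 h; EC50 as mean of three/four replicates ± SD.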
# Hepatocyte [2] = assay: Inhibition of GO/LDHA in hyperoxaluric-primary hepatocyte isolated from Agxt1 knockdown PH1 C57BL/6 mouse assessed as reduction in extracellular oxalate concentration at 10 uM measured at 48 hrs in the presence of glycolate relative to control; assay type: cell-based; design: scale not given: the % may be the effect or the level left
# Summary of the method: (§2)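 Agxt1-/- mouse primary hepatocytes cultured with 5 mM glycolate, inhibitor at 10 μM; extracellular oxalate measured by colorimetric kit 24 and 48 h after inhibitor addition; relative oxalate = oxalate with inhibitor over oxalate without inhibitor; negative values mean below detection limit; mean of three/four replicates ± SD.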
# Hepatocyte [3] = assay: Cytotoxicity against hyperoxaluric-primary hepatocyte isolated from Grhpr-knockdown PH2 C57BL/6 mouse assessed as cell death at 10 uM by MTS assay; assay type: toxicity, cell-based; conditions: hepatocytes, Grhpr-knockdown PH2 (primary hyperoxaluria type 2)
# Summary of the method: (§3)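 Primary hepatocytes from Agxt1-/- (PH1, 5 mM glycolate), Grhpr-/- (PH2, 10 mM glycolate) or Hoga1-/- (PH3, 10 mM hydroxyproline) mice, incubated with inhibitor at 10 μM; viability followed through the oxalate assay by MTS tetrazolium method.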
# [4] = target: T1, 2-Hydroxyacid oxidase 1 (Mus musculus) (UniProt Q9WU19); assay: Non-competitive mixed inhibition of N-terminal His-tagged mouse recombinant glycolate oxidase expressed in Escherichia coli BL21 (DE3) cells assessed as decrease in Vmax with increase in apparent Km using glycolate as substrate upto 60 microM
# T1 sequence (whole entry): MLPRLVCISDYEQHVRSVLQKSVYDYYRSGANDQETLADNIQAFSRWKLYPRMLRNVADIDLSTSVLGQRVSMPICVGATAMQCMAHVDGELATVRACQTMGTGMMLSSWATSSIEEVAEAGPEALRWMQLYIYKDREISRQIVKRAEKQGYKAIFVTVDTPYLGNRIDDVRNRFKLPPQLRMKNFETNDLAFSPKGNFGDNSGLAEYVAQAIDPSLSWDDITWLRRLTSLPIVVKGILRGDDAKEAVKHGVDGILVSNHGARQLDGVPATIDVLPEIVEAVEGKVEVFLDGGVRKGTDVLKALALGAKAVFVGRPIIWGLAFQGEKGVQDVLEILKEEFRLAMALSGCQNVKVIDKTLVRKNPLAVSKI
# Hepatocyte [5] = assay: Inhibition of GO/LDHA in hyperoxaluric-primary hepatocyte isolated from Agxt1 knockdown PH1 C57BL/6 mouse assessed as reduction in relative oxalate output at 10 uM measured at 24 hrs in the presence of glycolate relative to control; assay type: cell-based; design: scale not given: the % may be the effect or the level left; summary of the method: as §2
# [6] = target: T2, L-lactate dehydrogenase B chain (Homo sapiens, UniProt P07195); assay: Non-competitive inhibition of human recombinant LDHB assessed as inhibition constant using varying concentration of pyruvate as substrate preincubated for 10 mins followed by substrate addition and measured every 60 sec for 10 mins in the presence of NADH by fluorescence assay
# [7] = Inhibition of GO/LDHA in hyperoxaluric-primary hepatocyte isolated from Grhpr-knockdown PH2 C57BL/6 mouse measured at 24 hrs in the presence of 10 mM glycolate; assay type: cell-based; summary of the method: as §1
# 2-Hydroxyacid oxidase 1 [8] = target: T3, 2-Hydroxyacid oxidase 1 (Mus musculus, UniProt Q9WU19); assay: Non-competitive mixed inhibition of N-terminal His-tagged mouse recombinant glycolate oxidase expressed in Escherichia coli BL21 (DE3) cells assessed as inhibition constant using varying concentration of glycolate as substrate measured every 60 sec for 15 mins by Amplex red and horseradish peroxidase based fluorescence assay
# T3 sequence (Q9WU19 whole entry): T1 sequence (whole entry)
# Hepatocyte [9] = assay: Cytotoxicity against hyperoxaluric-primary hepatocyte isolated from Hoga1-knockdown PH3 C57BL/6 mouse assessed as cell death at 10 uM by MTS assay; assay type: toxicity, cell-based; conditions: hepatocytes, Hoga1-knockdown PH3, 10 µM; summary of the method: as §3
# Hepatocyte [10] = assay: Inhibition of GO/LDHA in hyperoxaluric-primary hepatocyte isolated from Hoga1-knockdown PH3 C57BL/6 mouse assessed as reduction in relative oxalate output at 10 uM measured at 24 hrs in the presence of hydroxyproline relative to control; assay type: cell-based; design: scale not given: the % may be the effect or the level left
# Summary of the method: (§4)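 Hoga1-/- mouse primary hepatocytes challenged with 10 mM hydroxyproline, inhibitor 10 μM; extracellular oxalate measured by colorimetric kit 24 and 48 h after dosing, given as ratio to oxalate without inhibitor; negative values are below detection limit; mean of three/four replicates ± SD.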
# Hepatocyte [11] = assay: Inhibition of GO/LDHA in hyperoxaluric-primary hepatocyte isolated from Grhpr-knockdown PH2 C57BL/6 mouse assessed as reduction in relative oxalate output at 10 uM measured at 48 hrs in the presence of glycolate relative to control; assay type: cell-based; design: scale not given: the % may be the effect or the level left
# Summary of the method: (§5)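 Grhpr-/- mouse primary hepatocytes cultured with 10 mM glycolate, inhibitor at 10 μM; extracellular oxalate determined colorimetrically at 24 and 48 h post-treatment, expressed relative to untreated medium (RO); negative RO means below detection limit; three/four replicates, mean ± SD.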
# [12] = Inhibition of GO/LDHA in hyperoxaluric-primary hepatocyte isolated from Agxt1 knockdown PH1 C57BL/6 mouse measured at 24 hrs in the presence of 5 mM glycolate; assay type: cell-based
# Summary of the method: (§6)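 Agxt1-/- hepatocytes with 5 mM glycolate; eight inhibitor concentrations per replicate; extracellular oxalate measured colorimetrically at 24 or 48 h; EC50 as mean of three/four replicates ± SD.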
# [13] = Inhibition of GO/LDHA in hyperoxaluric-primary hepatocyte isolated from Agxt1 knockdown PH1 C57BL/6 mouse measured at 48 hrs in the presence of 5 mM glycolate; assay type: cell-based; summary of the method: as §6
# [14] = In vivo inhibition of GO/LDHA in Agxt1 knockdown PH1 C57BL/6 mouse assessed as decrease in urine oxalate level at 20 mg/kg, po administered for 5 days relative to control; assay type: functional; design: scale not given: the % may be the effect or the level left; conditions: time 5 day
# Summary of the method: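 Agxt1-/- (PH1) mice, ten males, dosed orally at 20 mg/kg body weight once daily for 5 days. 24-h urine was collected, and oxalate was normalised to creatinine. Urine glycolate was also measured. Values are expressed as % of each animal's own basal pre-treatment excretion, which serves as the control, and are reported as mean ± SE.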
# Hepatocyte [15] = assay: Cytotoxicity against hyperoxaluric-primary hepatocyte isolated from Agxt1-knockdown PH1 C57BL/6 mouse assessed as cell death at 10 uM by MTS assay; assay type: toxicity, cell-based; conditions: hepatocytes, Agxt1-knockdown PH1, 10 µM; summary of the method: as §3
# HEK293 = assay: Cytotoxicity against HEK293 cells assessed as reduction in cell viability upto 50 uM measured after 48 hrs by MTT assay; assay type: toxicity, cell-based; conditions: human, hek293, 48 h
# Hepatocyte [16] = assay: Inhibition of GO/LDHA in hyperoxaluric-primary hepatocyte isolated from Hoga1-knockdown PH3 C57BL/6 mouse assessed as reduction in relative oxalate output at 10 uM measured at 48 hrs in the presence of hydroxyproline relative to control; assay type: cell-based; design: scale not given: the % may be the effect or the level left; summary of the method: as §4
# Hepatocyte [17] = assay: Inhibition of GO/LDHA in hyperoxaluric-primary hepatocyte isolated from Grhpr-knockdown PH2 C57BL/6 mouse assessed as reduction in relative oxalate output at 10 uM measured at 24 hrs in the presence of glycolate relative to control; assay type: cell-based; design: scale not given: the % may be the effect or the level left; summary of the method: as §5
# [18] = Toxicity in Agxt1 knockdown PH1 C57BL/6 mouse assessed as tolerance at 20 mg/kg, po administered for 5 days; assay type: organism-based; conditions: in vivo, pH 1, 20 mg/kg, 120 h, time 5 day
# Summary of the method: (§7)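 Ten male Agxt1-/- mice dosed orally at 20 mg/kg daily for 5 days; 24-h urine oxalate (creatinine-normalized) and glycolate compared with pre-treatment baseline; clinical signs of toxicity monitored; mean ± SE.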
# Mus musculus = assay: In vivo inhibition of GO/LDHA in Agxt1 knockdown PH1 C57BL/6 mouse assessed as increase in urine glycolate level at 20 mg/kg, po administered for 5 days relative to control; assay type: functional, organism-based; conditions: time 5.0 day; summary of the method: as §7
# [19] = target: T2, L-lactate dehydrogenase B chain; assay: Mixed inhibition of human recombinant LDHB assessed as inhibition constant using varying concentration of pyruvate as substrate preincubated for 10 mins followed by substrate addition and measured every 60 sec for 10 mins in the presence of NADH by fluorescence assay
# [20] = target: T2, L-lactate dehydrogenase B chain; assay: Inhibition of human recombinant LDHB using pyruvate as substrate preincubated for 10 mins followed by substrate addition and measured every 60 sec for 10 mins in the presence of NADH by fluorescence assay
# 2-Hydroxyacid oxidase 1 [21] = target: T3, 2-Hydroxyacid oxidase 1; assay: Inhibition of N-terminal His-tagged mouse recombinant glycolate oxidase expressed in Escherichia coli BL21 (DE3) cells using glycolate as substrate preincubated for 10 mins followed by substrate addition and measured after 10 mins by Amplex red and horseradish peroxidase based fluorescence assay
# [22] = Toxicity in Agxt1 knockdown PH1 C57BL/6 mouse assessed as clinical signs of toxicity at 20 mg/kg, po administered for 5 days; assay type: organism-based; conditions: in vivo, pH 1, 20 mg/kg, 120 h, time 5 day; summary of the method: as §7
# [23] = Inhibition of GO/LDHA in hyperoxaluric-primary hepatocyte isolated from Hoga1-knockdown PH3 C57BL/6 mouse measured at 24 hrs in the presence of hydroxyproline; assay type: cell-based
# Summary of the method: (§8)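 Hoga1-/- hepatocytes with 10 mM hydroxyproline; eight inhibitor concentrations per replicate; colorimetric extracellular oxalate at 24 or 48 h; EC50 as mean of three/four replicates ± SD.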
# [24] = Inhibition of GO/LDHA in hyperoxaluric-primary hepatocyte isolated from Hoga1-knockdown PH3 C57BL/6 mouse measured at 48 hrs in the presence of hydroxyproline; assay type: cell-based; summary of the method: as §8
# T2 sequence (P07195 whole entry): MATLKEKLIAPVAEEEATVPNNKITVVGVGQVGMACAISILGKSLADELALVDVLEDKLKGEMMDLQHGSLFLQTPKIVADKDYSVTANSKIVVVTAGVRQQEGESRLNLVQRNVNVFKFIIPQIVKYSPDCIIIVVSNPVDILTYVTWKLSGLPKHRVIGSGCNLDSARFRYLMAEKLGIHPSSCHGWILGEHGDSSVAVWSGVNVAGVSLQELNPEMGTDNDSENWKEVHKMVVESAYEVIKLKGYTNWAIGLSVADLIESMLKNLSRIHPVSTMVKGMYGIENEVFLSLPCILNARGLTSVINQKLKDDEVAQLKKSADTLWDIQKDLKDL
smiles,measurement,setting,value
C#CCNCc1ccc(-c2ccc(O)c(C(=O)O)c2)o1.N,EC50,[1],2.7 µM
same,Activity,Hepatocyte [2],70%
same,Activity,Hepatocyte [3],Non-Toxic
same,inhibition,[4],Active
same,Activity,Hepatocyte [5],90%
same,Ki,[6],5.1 µM
same,EC50,[7],1.2 µM
same,Ki,2-Hydroxyacid oxidase 1 [8],10.5 µM
same,Activity,Hepatocyte [9],Non-Toxic
same,Activity,Hepatocyte [10],90%
same,Activity,Hepatocyte [11],70%
same,EC50,[12],4 µM
same,EC50,[13],3.8 µM
same,Activity,[14],50%
same,Activity,Hepatocyte [15],Non-Toxic
same,Activity,HEK293,Non-Toxic
same,Activity,Hepatocyte [16],70%
same,Activity,Hepatocyte [17],90%
same,Activity,[18],Non-Toxic
same,Activity,Mus musculus,Active
same,Ki,[19],2 µM
same,IC50,[20],11.8 µM
same,IC50,2-Hydroxyacid oxidase 1 [21],8.1 µM
same,Activity,[22],Non-Toxic
same,EC50,[23],1.7 µM
same,EC50,[24],1.9 µM
